Data: ChEMBL document CHEMBL1240522, “Effect of goniothalamin on the development of Ehrlich solid tumor in mice” (Bioorg Med Chem, 2010)
Active and inactive are the calls of the source. The calls are words filed in the database; no cut-off is given here.

How the values were obtained:
UACC-62 = experiment: Cytotoxicity against human UACC62 cells after 48 hrs by sulforhodamine B assay; type: functional; conditions: UACC-62, 48 h
How it was run: (§1)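 Cells grown in RPMI 1640 with 5% FBS at 37 °C, 5% CO2, with penicillin/streptomycin. Treated for 48 h with compound in DMSO/RPMI at […]. Fixed with 50% trichloroacetic acid, protein stained with sulforhodamine B and read at 540 nm. TGI (total growth inhibition) obtained by non-linear regression of the concentration–response curves.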

MCF7 = experiment: Cytotoxicity against human MCF7 cells after 48 hrs by sulforhodamine B assay; type: functional; conditions: MCF7, 48 h; how it was run: as §1
[1] = Cytotoxicity against human NCI-ADR-RES cells after 48 hrs by sulforhodamine B assay; type: functional; how it was run: as §1
786-0 = experiment: Cytotoxicity against human 786-0 cells after 48 hrs by sulforhodamine B assay; type: functional; conditions: 786-0, 48 h; how it was run: as §1
NCI-H460 = experiment: Cytotoxicity against human NCI-H460 cells after 48 hrs by sulforhodamine B assay; type: functional; conditions: NCI-H460, 48 h; how it was run: as §1
[2] = Cytotoxicity against human PCO3 cells after 48 hrs by sulforhodamine B assay; type: functional; conditions: PCO3, 48 h; how it was run: as §1
OVCAR-3 = experiment: Cytotoxicity against human OVCAR-3 cells after 48 hrs by sulforhodamine B assay; type: functional; conditions: OVCAR-3, 48 h; how it was run: as §1
HT-29 = experiment: Cytotoxicity against human HT-29 cells after 48 hrs by sulforhodamine B assay; type: functional; conditions: HT-29, 48 h; how it was run: as §1
U-251 = experiment: Cytotoxicity against human U251 cells after 48 hrs by sulforhodamine B assay; type: functional; conditions: U-251, 48 h; how it was run: as §1
[3] = Antitumor activity against mouse EAC cells xenografted in BALB/C mouse assessed as inhibition of increase in tumor volume at 3 mg/kg, ip administered every 3 days measured on day 7 relative to control; type: functional; conditions: Ehrlich, route intraperitoneal
How it was run: (§2)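 Ehrlich cells kept as ascites by weekly ip passage of 5 × 10^5 cells in mice. Balb/C mice (n = 8/group) inoculated with 2.5 × 10^6 cells into the right hind footpad. Dosed ip every third day from day 3, vehicle 0.9% saline. Tumour volume taken as plethysmometer paw volume minus basal, every third day to day 15. Reported as % inhibition vs vehicle ± SD; ANOVA.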

[4] = Antitumor activity against mouse EAC cells xenografted in BALB/C mouse assessed as inhibition of increase in tumor volume at 3 mg/kg, ip administered every 3 days measured on day 15 relative to control; type: functional; conditions: Ehrlich, route intraperitoneal; how it was run: as §2
[5] = Antitumor activity against mouse EAC cells xenografted in BALB/C mouse assessed as reduction of tumor weight at 3 mg/kg, ip administered every 3 days measured on day 15 relative to control; type: functional; conditions: Ehrlich, route intraperitoneal
How it was run: (§3)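 Ehrlich footpad tumour model in Balb/C mice (n = 8/group, 2.5 × 10^6 cells) with ip dosing every third day from day 3 in 0.9% saline. Mice sacrificed on day 15 and both hind paws weighed. Relative tumour weight = (tumour paw − healthy paw weight)/body weight. Reported as % inhibition vs vehicle ± SD; ANOVA.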

Mus musculus [6] = experiment: Acute toxicity in BALB/C mouse assessed as reduction of body weight at up to 3 mg/kg, ip after 15 days; type: organism-based; design: dose 3 mg/kg, route intraperitoneal; conditions: in vivo, 360 h
How it was run: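 Balb/C mice (n = 8/group) carrying Ehrlich footpad tumours, given ip doses every third day from day 3 (four treatments), vehicle 0.9% saline. Animals weighed and watched for toxicity throughout; body-weight loss recorded at the end of the experiment, day 15.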

Mus musculus [7] = experiment: Antiinflammatory activity in BALB/C mouse assessed as inhibition of carrageenan-induced paw edema at 5 mg/kg, ip administered 30 mins before carrageenan challenge measured before 24 hrs by plethysmometer; type: functional, organism-based; design: dose 5 mg/kg
How it was run: (§4)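 Balb/C mice, n = 8/group. Right hind paw basal volume measured by plethysmometer. Single ip dose in 0.9% saline vehicle, then carrageenan 2.5% injected intraplantar into the right hind footpad 30 min later. Edema taken as measured minus basal volume at 1.5, 3.0, 4.5, 6.0, 24, 48 and 72 h. Expressed as % inhibition vs vehicle ± standard deviation; ANOVA.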

Mus musculus [8] = experiment: Antiinflammatory activity in ip dosed BALB/C mouse assessed as inhibition of carrageenan-induced paw edema administered 30 mins before carrageenan challenge measured after 24 hrs by plethysmometer; type: functional, organism-based; how it was run: as §4
[9] = Antitumor activity against mouse EAC cells xenografted in BALB/C mouse assessed as inhibition of tumor growth at 10 mg/kg, ip administered every 3 days measured on day 7 relative to control; type: functional; conditions: Ehrlich, route intraperitoneal
How it was run: (§5)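 Ehrlich cells were kept as ascites by weekly peritoneal passage in mice. Balb/C mice (n = 8/group) received 2.5 × 10^6 cells in 60 µL into the right hind footpad. Dosing was intraperitoneal every third day from day 3, with saline 0.9% vehicle. Tumor volume was plethysmometer paw volume minus basal volume, read every third day to day 15, and reported as % inhibition versus vehicle ± SD.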

[10] = Antitumor activity against mouse EAC cells xenografted in BALB/C mouse assessed as inhibition of tumor growth at 10 mg/kg, ip administered every 3 days measured on day 15 relative to control; type: functional; conditions: Ehrlich, route intraperitoneal; how it was run: as §5
[11] = Antitumor activity against mouse EAC cells xenografted in BALB/C mouse assessed as reduction of tumor weight at 10 mg/kg, ip administered every 3 days measured on day 15 relative to control; type: functional; conditions: Ehrlich, route intraperitoneal
How it was run: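 Ehrlich cells (2.5 × 10^6 in 60 µL) were injected into the right hind footpad of Balb/C mice (n = 8/group). Dosing was intraperitoneal every third day from day 3, with saline 0.9% vehicle. On day 15 both hind paws were removed and weighed. Relative tumor weight was (tumor paw − healthy paw weight)/body weight, reported as % inhibition versus vehicle ± SD.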

Mus musculus [12] = experiment: Acute toxicity in BALB/C mouse assessed as reduction of body weight at up to 10 mg/kg, ip after 15 days; type: organism-based; design: dose 10 mg/kg, route intraperitoneal; conditions: in vivo, 360 h
How it was run: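 Body weight and toxicity signs were tracked in Balb/C mice (n = 8/group) carrying Ehrlich footpad tumors. Dosing was intraperitoneal every third day from day 3 after inoculation, four treatments in total, with saline 0.9% vehicle. Mice were weighed throughout until sacrifice on day 15.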

Mus musculus [13] = experiment: Acute toxicity in BALB/C mouse assessed as mortality at up to 300 mg/kg, ip after 4 hrs; type: organism-based; design: dose 300 mg/kg, route intraperitoneal; conditions: in vivo
How it was run: (§6)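 Balb/C mice (20–35 g) dosed intraperitoneally at 50, 100 and 300 mg/kg. Observed for 4 h, then daily for 14 days, for body weight loss, locomotion, behaviour (agitation, lethargy), respiration, salivation, tearing eyes, cyanosis and mortality.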

Mus musculus [14] = experiment: Acute toxicity in BALB/C mouse assessed as mortality at up to 300 mg/kg, ip after 15 days; type: organism-based; design: dose 300 mg/kg, route intraperitoneal; conditions: in vivo, 360 h; how it was run: as §6
[15] = Antitumor activity against mouse EAC cells xenografted in BALB/C mouse assessed as inhibition of increase in tumor volume at 50 mg/kg, ip administered every 3 days measured on day 15 relative to control; type: functional; conditions: Ehrlich, route intraperitoneal; how it was run: as §2
[16] = Antitumor activity against mouse EAC cells xenografted in BALB/C mouse assessed as inhibition of increase in tumor volume at 50 mg/kg, ip administered every 3 days measured on day 13 relative to control; type: functional; conditions: Ehrlich, route intraperitoneal; how it was run: as §2
[17] = Antitumor activity against mouse EAC cells xenografted in BALB/C mouse assessed as reduction of tumor weight at 50 mg/kg, ip administered every 3 days measured on day 15 relative to control; type: functional; conditions: Ehrlich, route intraperitoneal; how it was run: as §3
Mus musculus [18] = experiment: Acute toxicity in BALB/C mouse assessed as reduction of body weight at up to 50 mg/kg, ip after 15 days; type: organism-based; design: dose 50 mg/kg, route intraperitoneal; conditions: in vivo, 360 h; how it was run: as §6

Work on `COc1cccc2c1C(=O)c1c(O)c3c(c(O)c1C2=O)C[C@@](O)(C(=O)CO)C[C@@H]3O[C@H]1C[C@H](N)[C@H](O)[C@H](C)O1` [DOXORUBICIN] yielded a TGI (UACC-62) of 0.32 µM, a TGI (MCF7) of 11 µM and a TGI [1] of 2830 nM. The TGI (786-0) was 7.86 µM, the TGI (NCI-H460) was 2.37 µM and the TGI [2] was 4.03 µM. The TGI (OVCAR-3) was 10.2 µM, the TGI (HT-29) was 16.4 µM and the TGI (U-251) was 1.42 µM. For the same molecule, the inhibition in vivo at 3 mg/kg [3] was 42.7%, the inhibition in vivo at 3 mg/kg [4] was 34.7% and the inhibition in vivo at 3 mg/kg [5] was 28%. The Activity (Mus musculus [6]) was 2.5 g, the inhibition (Mus musculus [7]) was “Active” and the inhibition (Mus musculus [8]) was “Dose-dependent effect”.

`O=c1[nH]cc(F)c(=O)[nH]1` [FLUOROURACIL] gave an inhibition in vivo at 10 mg/kg [9] of 41.7%, an inhibition in vivo at 10 mg/kg [10] of 57.6% and an inhibition in vivo at 10 mg/kg [11] of 46.1%. For the same molecule, the Activity (Mus musculus [12]) was “Non-toxic”.

In the case of `O=C1C=CC[C@H](/C=C/c2ccccc2)O1` [GONIOTHALAMIN], the TGI (UACC-62) is reported as 21.6 µM, the TGI (MCF7) is reported as 21.7 µM and the TGI [1] is reported as 1200 nM. It also gave a TGI (786-0) of 18.6 µM, a TGI (NCI-H460) of 32.4 µM and a TGI [2] of 13.5 µM. It also gave a TGI (OVCAR-3) of 8.31 µM, a TGI (HT-29) of 22 µM and a TGI (U-251) of 13.4 µM. For the same molecule, the Activity (Mus musculus [13]) was “Non-toxic”, the Activity (Mus musculus [14]) was “Non-toxic” and the inhibition in vivo at 50 mg/kg [15] was 37.4%. For the same molecule, the inhibition in vivo at 50 mg/kg [16] was 21.9%, the inhibition in vivo at 50 mg/kg [17] was 25.3% and the Activity (Mus musculus [18]) was “Non-toxic”.
